# Source: ChEMBL document CHEMBL3244294, “Dehydrative metabolites of 1-(3-chlorophenyl)-1methyl-2-phenyl-2-(2-pyridine)ethanol as potential hypocholesteremic agents” (J Med Chem, 1978)
# How the values were obtained:
# [1] = system: Serum; test: Drug recovery in Sprague-Dawley rat serum at 25 mg/kg, ip after 10 hrs by RP-HPLC analysis; format: ADME, organism-based; parameters: dose 25 mg/kg, route intraperitoneal; conditions: in vivo
# Outline: (§1)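 Rats received 25 mg/kg ³H-labelled parent (tritium in 2-phenyl ring) by ip injection as an aqueous 0.26% Tween 80 suspension. Serum was taken by cardiac puncture at 2, 10 or 72 h (three rats), separated at 1700g for 30 min and deproteinized with methanol. The residue was analysed by C-18 reverse-phase HPLC. Values are percent of total recovered HPLC radioactivity.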
# [2] = system: Serum; test: Drug recovery in Sprague-Dawley rat serum at 25 mg/kg, ip after 72 hrs by RP-HPLC analysis; format: ADME, organism-based; parameters: dose 25 mg/kg, route intraperitoneal; conditions: in vivo; outline: as §1
# [3] = Drug recovery in sephadex G-10 chromatographic fraction of Sprague-Dawley rat urine at 25 mg/kg, ip by RP-HPLC analysis; format: ADME, organism-based; parameters: dose 25 mg/kg, route intraperitoneal; conditions: read-out: Drug recovery
# Outline: (§2)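 One rat was dosed ip at 25 mg/kg with ³H-labelled parent in aqueous 0.26% Tween 80, and urine was collected over 72 h. Urine was either pentane-extracted or fractionated on Sephadex G-10; fraction III was the radioactive eluate free of appreciable urine constituents. Fractions were analysed by C-18 reverse-phase HPLC as percent of total recovered radioactivity.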
# [4] = system: Rattus norvegicus; test: Estrogenicity in Sprague-Dawley rat assessed as uterus weight measured per gram of body weight at 25 mg/kg, po for 7 days in presence of 17-beta estradiol (reference value: 0.01 +/- 0.02 mg); format: ADME, organism-based; parameters: dose 25 mg/kg, route oral; conditions: in vivo, 168 h
# Outline: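 From 7 days later they were dosed orally by intubation with aqueous suspensions (25 mg/kg) for 7 consecutive days. On day 8 uteri were blotted free of fluid and weighed, expressed as mg/g body weight ×100. A standard curve came from sc 17β-estradiol in peanut oil, giving µg estradiol equivalent to 25 mg compound.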
# [5] = system: Serum; test: Drug recovery in Sprague-Dawley rat serum at 25 mg/kg, ip after 2 hrs by RP-HPLC analysis; format: ADME, organism-based; parameters: dose 25 mg/kg, route intraperitoneal; conditions: in vivo; outline: as §1
# [6] = system: Rattus norvegicus; test: Hypocholesteremic activity in Sprague-Dawley rat assessed as reduction in serum cholesterol level at 25 mg/kg for 7 days relative to control; format: functional; parameters: scale not given: the % may be the effect or the level left
# Outline: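 Male rats (200 g) were dosed at 25 mg/kg for 7 days, with dosing starting at 1 p.m. Sera were taken 24 h after the final dose, and serum cholesterol was determined by the method of Block et al. Results are reported as mean ± standard deviation and compared with controls by two-tailed Student's t test.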
# [7] = Drug recovery in pentane extract of Sprague-Dawley rat urine at 25 mg/kg, ip by RP-HPLC analysis; format: ADME, organism-based; parameters: dose 25 mg/kg, route intraperitoneal; conditions: read-out: Drug recovery; outline: as §2
# [8] = system: Serum; test: Drug recovery in hydrolyzed fraction of Sprague-Dawley rat serum at 25 mg/kg, ip after 72 hrs by RP-HPLC analysis; format: ADME, organism-based; parameters: dose 25 mg/kg, route intraperitoneal; conditions: in vivo
# Outline: (§3)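 ³H-labelled parent was given at 25 mg/kg ip in aqueous 0.26% Tween 80, and serum was collected by cardiac puncture at 72 h. Part of the serum was hydrolysed for 48 h with aryl sulfatase and glucuronidase, then deproteinized with methanol. The residue was run on C-18 reverse-phase HPLC. Values are percent of total recovered HPLC radioactivity.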
# [9] = system: Serum; test: Drug recovery in pentane extract of Sprague-Dawley rat serum treated with 1-(3-Chlorophenyl)-1-methyl-2-phenyl-2-(2-pyridine)ethanol at 25 mg/kg, ip by RP-HPLC analysis; format: ADME, organism-based; parameters: dose 25 mg/kg, route intraperitoneal; conditions: in vivo
# [10] = system: Serum; test: Drug recovery in Sprague-Dawley rat serum treated with 1-(3-Chlorophenyl)-1-methyl-2-phenyl-2-(2-pyridine)ethanol at 25 mg/kg, ip after 10 hrs by RP-HPLC analysis; format: ADME, organism-based; parameters: dose 25 mg/kg, route intraperitoneal; conditions: in vivo; outline: as §1
# [11] = system: Serum; test: Drug recovery in hydrolyzed fraction of Sprague-Dawley rat serum treated with 1-(3-Chlorophenyl)-1-methyl-2-phenyl-2-(2-pyridine)ethanol at 25 mg/kg, ip after 72 hrs by RP-HPLC analysis; format: ADME, organism-based; parameters: dose 25 mg/kg, route intraperitoneal; conditions: in vivo; outline: as §3
# [12] = Drug recovery in sephadex G-10 chromatographic fraction of Sprague-Dawley rat urine treated with 1-(3-Chlorophenyl)-1-methyl-2-phenyl-2-(2-pyridine)ethanol at 25 mg/kg, ip by RP-HPLC analysis; format: ADME, organism-based; parameters: dose 25 mg/kg, route intraperitoneal; conditions: in vivo; outline: as §2
# [13] = system: Serum; test: Drug recovery in Sprague-Dawley rat serum treated with 1-(3-Chlorophenyl)-1-methyl-2-phenyl-2-(2-pyridine)ethanol at 25 mg/kg, ip after 72 hrs by RP-HPLC analysis; format: ADME, organism-based; parameters: dose 25 mg/kg, route intraperitoneal; conditions: in vivo; outline: as §1
# [14] = system: Serum; test: Drug recovery in Sprague-Dawley rat serum treated with 1-(3-Chlorophenyl)-1-methyl-2-phenyl-2-(2-pyridine)ethanol at 25 mg/kg, ip after 2 hrs by RP-HPLC analysis; format: ADME, organism-based; parameters: dose 25 mg/kg, route intraperitoneal; conditions: in vivo; outline: as §1
Compound,Activity [4],Activity [6],Drug recovery [10],Drug recovery [11],Drug recovery [12],Drug recovery [13],also measured
CC(O)(c1cccc(Cl)c1)C(c1ccccc1)c1ccccn1 (stereo not given),0.49 µg,49.5%,,,,,Drug recovery [1]: 0.9%; Drug recovery [2]: 1.2%; dose excreted [3]: < 0.1%; Drug recovery [5]: 22%; dose excreted [7]: 1.6%; Drug recovery [8]: 1.2%
C/C(=C(/c1ccccc1)c1ccccn1)c1cccc(Cl)c1,0.22 µg,36.1%,,,,,Drug recovery [9]: 0.1%
C/C(=C(\c1ccccc1)c1ccccn1)c1cccc(Cl)c1,0.92 µg,62.8%,,,,,Drug recovery [9]: 0.1%
CC(O)(c1cccc(Cl)c1)C(c1ccc(O)cc1)c1ccccn1 (stereo not given),0.92 µg,43.5%,,,,,
C/C(=C(/c1ccc(O)cc1)c1ccccn1)c1cccc(Cl)c1,0.03 µg,38.1%,0.9%,0.4%,3.3%,1.1%,
C/C(=C(\c1ccc(O)cc1)c1ccccn1)c1cccc(Cl)c1,0.02 µg,30.5%,0.3%,0.3%,0.4%,0.2%,
C=C(c1cccc(Cl)c1)C(c1ccccc1)c1ccccn1 (stereo not given),,10.1%,,,,,
c1ccc(Cc2ccccn2)cc1,,,2.4%,1.2%,0.2%,2.2%,Drug recovery [14]: 4.7%
C=C(c1cccc(Cl)c1)C(c1ccc(O)cc1)c1ccccn1 (stereo not given),,4%,,,,,
